Published values collected from several papers.
IRAK4: Interleukin-1 receptor-associated kinase 4 (IRAK4, Homo sapiens, UniProt Q9NWZ3)
P2RY14: P2Y purinoceptor 14 (P2RY14, Homo sapiens, UniProt Q15391)

OCc1ccc(Nc2ncc(Cl)c(Nc3ccccc3-c3nccs3)n2)cc1 gave an IC50 of 0.0264 µM (IRAK4; enzyme activity, inhibitor, radiometric).
The IC50 of CC(C)OC(=O)[C@H](Cc1c[nH]c2ccccc12)NC(=O)c1ccc2nccnc2c1 is reported as 0.0098 µM (P2RY14; cAMP, antagonist).
O=C(O)c1cc(-c2ccc(-c3c[nH]nn3)cc2)c2ccc(-c3ccc(C(F)(F)F)cc3)cc2c1 has an IC50 of 0.00369 µM (P2RY14; ligand displacement in cells, flow cytometry).
O=C(COc1ccccc1)N[C@@H](Cc1c[nH]c2ccccc12)C(=O)O has an IC50 of 0.0189 µM (P2RY14; cAMP, antagonist).
With CS(=O)(=O)c1ccccc1Nc1nc(Nc2ccnc(CO)c2)ncc1Cl the IC50 was 0.106 µM (IRAK4; enzyme activity, inhibitor, radiometric).
For Cc1ccc(OCC(=O)N[C@@H](Cc2c[nH]c3ccccc23)C(=O)OC(C)C)cc1, the IC50 was 0.0012 µM (P2RY14; cAMP, antagonist).
COC(=O)/C=C/c1ccc(OCCN(C)c2ccccc2)cc1 has an IC50 of greater than 50 µM (Fatty acid CoA ligase Acsl3 (ACSL3, Homo sapiens, UniProt O95573); enzyme activity, inhibitor).
C#Cc1cnc(Nc2ccc(CO)cc2)nc1Nc1ccccc1C(=O)NC has an IC50 of 0.00051 µM (IRAK4; enzyme activity, inhibitor, radiometric).
c1c(N2CCCC2)nc(N2CCCC2)nc1N1CCNCC1 gave an IC50 of 0.233 µM (Caspase-1 (CASP1, Homo sapiens, UniProt P29466); enzyme activity, inhibitor; with preincubation).
CC(C)(C)NS(=O)(=O)c1cccc(C(=O)N2CC3(CCC4(CC4)CC3)c3cc(NS(C)(=O)=O)ccc32)c1 has an IC50 of greater than 100 µM (Kinesin-like protein KIF11 (KIF11, Homo sapiens, UniProt P52732); ATPase activity, inhibitor).
NCC(=O)O has an IC50 of 1900 µM (ltaE (Escherichia coli, UniProt P75823); enzyme activity, inhibitor).
The IC50 of C#Cc1cnc(Nc2ccnc(CO)c2)nc1Nc1ccccc1S(C)(=O)=NC#N (stereo not shown) is reported as 0.00447 µM (IRAK4; enzyme activity, inhibitor, radiometric).
COc1ccc(OCC(=O)N[C@@H](Cc2c[nH]c3ccccc23)C(=O)OC(C)C)cc1 gave an IC50 of 0.0156 µM (P2RY14; cAMP, antagonist).
CNC(=O)c1ccccc1Nc1nc(Nc2ccc(CO)nc2)ncc1Cl gave an IC50 of 0.0208 µM (IRAK4; enzyme activity, inhibitor, radiometric).
Cn1nccc1-c1ccc(-c2cc(C(=O)O)cc3cc(-c4ccc(C(F)(F)F)cc4)ccc23)cc1 has an IC50 of 0.0491 µM (P2RY14; ligand displacement in cells, flow cytometry).
O=C(N[C@@H](Cc1c[nH]c2ccccc12)C(=O)O)c1ccco1 has an IC50 of 0.0234 µM (P2RY14; cAMP, antagonist).
The IC50 of CNC(=O)c1ccccc1Nc1nc(Nc2ccc(CO)cc2)ncc1Cl is reported as 0.00249 µM (IRAK4; enzyme activity, inhibitor, radiometric).
The IC50 of Nc1ncnc2c1ncn2[C@@H]1O[C@H](CSCC[C@H](N)C(=O)O)[C@@H](O)[C@H]1O is reported as 6.26 µM (Histone-lysine N-methyltransferase, H3 lysine-36 specific (NSD1, Homo sapiens, UniProt Q96L73); enzyme activity, inhibitor).
With CNC(=O)c1ccccc1Nc1nc(Nc2ccc(CO)cc2)ncc1C1CC1 the IC50 was 0.003 µM (IRAK4; enzyme activity, inhibitor, radiometric).
Cn1ccc(-c2ccc(-c3cc(C(=O)O)cc4cc(-c5ccc(C(F)(F)F)cc5)ccc34)cc2)n1 has an IC50 of 0.0355 µM (P2RY14; ligand displacement in cells, flow cytometry).
O=C(NO)c1ccc(Cn2cnc3c(Nc4ccc(Cl)cc4)ncnc32)cc1 has an IC50 of 0.0151 µM (Histone deacetylase 3 (HDAC3, Homo sapiens, UniProt O15379); enzyme activity, inhibitor, fluorescence).
The IC50 of O=C(O)c1cc(-c2ccc(-n3nncc3CCOP(=O)(O)O)cc2)c2ccc(-c3ccc(C(F)(F)F)cc3)cc2c1 is reported as 0.157 µM (P2RY14; ligand displacement in cells, flow cytometry).
CNC(=O)c1ccccc1Nc1nc(Nc2ccc(CO)cc2)ncc1C#N has an IC50 of 0.108 µM (IRAK4; enzyme activity, inhibitor, radiometric).
With O=C(O)c1cc(-c2ccc(-n3ccnn3)cc2)c2ccc(-c3ccc(C(F)(F)F)cc3)cc2c1 the IC50 was 0.0244 µM (P2RY14; ligand displacement in cells, flow cytometry).
The IC50 of c1coc(-c2n[nH]cc2-c2ccnc3ccccc23)c1 is reported as 1.1 µM (TGF-beta receptor type-1 (TGFBR1, Homo sapiens, UniProt P36897); enzyme activity, inhibitor, radiometric).
